In ChEMBL document CHEMBL1122347, “synthesis and antihypertensive activity of 2-sulfonamido- and 2-sulfamido-1,3,4,6,7,11b alpha-hexahydro-2H-benzo[a]quinolizines” (1983):
Where “and” joins values, the source holds several entries; their conditions need not be identical. Equal values may be shown once. Calls of active or inactive are those of the source. No cut-off for these calls is given here.

What was measured:
Rattus norvegicus [1] = test: Antihypertensive activity in DOCA/saline rat dosed at 50 mg/kg, administered perorally expressed as percent fall in blood pressure after 2 h; type: functional; conditions: route oral
In short: (§1)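 Hypertensive rats were kept only if systolic pressure was at least 155 mmHg, in groups of four. They were dosed orally in 0.5% (hydroxypropyl)methylcellulose/0.9% saline vehicle (10 mL/kg), with a vehicle-alone control. Systolic pressure was measured by tail-cuff with a pneumatic pulse transducer in 37 °C housing before dosing and at 2, 6 and 24 h. Heart rate was taken from pulse traces. Means ± SE; ANOVA against control, p > 0.05 nonsignificant.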

Rattus norvegicus [2] = test: (§2) Antihypertensive activity in DOCA/saline rat dosed at 50 mg/kg, administered perorally expressed as percent rise in heart rate after 2 h; NS is not significant; type: functional, organism-based; design: dose 50 mg/kg; in short: as §1
Rattus norvegicus [3] = test: Antihypertensive activity in DOCA/saline rat dosed at 50 mg/kg, administered perorally expressed as percent rise in heart rate after 6 h; NS is not significant; type: functional, organism-based; design: dose 50 mg/kg; in short: as §1
Rattus norvegicus [4] = test: Antihypertensive activity in DOCA/saline rat dosed at 50 mg/kg, administered perorally expressed as percent fall in blood pressure after 6 h; type: functional; conditions: route oral; in short: as §1
Rattus norvegicus [5] = test: Antihypertensive activity in DOCA/saline rat dosed at 50 mg/kg, administered perorally expressed as percent rise in heart rate after 6 h; NS is not significant,; type: functional, organism-based; design: dose 50 mg/kg; in short: as §1
Rattus norvegicus [6] = test: Antihypertensive activity in DOCA/saline rat dosed at 50 mg/kg, administered perorally expressed as percent fall in blood pressure after 6 h; NS is not significant; type: functional, organism-based; design: dose 50 mg/kg; in short: as §1
Rattus norvegicus [7] = test: Antihypertensive activity in DOCA/saline rat dosed at 50 mg/kg, administered perorally expressed as percent fall in blood pressure after 2 h; NS is not significant; type: functional, organism-based; design: dose 50 mg/kg; in short: as §1
Rattus norvegicus [8] = test: Antihypertensive activity in DOCA/saline rat dosed at 50 mg/kg administered perorally expressed as percent rise in heart rate after 2 h; NS is not significant; type: functional, organism-based; design: dose 50 mg/kg; in short: as §1
Rattus norvegicus [9] = test: Antihypertensive activity in DOCA/saline rat dosed at 50 mg/kg, administered perorally expressed as percent rise in heart rate after 2 h; type: functional; conditions: route oral; in short: as §1
Rattus norvegicus [10] = test: Antihypertensive activity in DOCA/saline rat dosed at 25 mg/kg, administered perorally expressed as percent fall in blood pressure after 6 h; NS is not significant; type: functional, organism-based; design: dose 25 mg/kg; in short: as §1
Rattus norvegicus [11] = test: as §2; type: functional, organism-based; design: dose 50 mg/kg; in short: as §1; remark: listed apart in the source
Rattus norvegicus [12] = test: Antihypertensive activity in DOCA/saline rat dosed at 50 mg/kg, administered perorally expressed as percent rise in heart rate after 6 h; type: functional; conditions: route oral; in short: as §1
Rattus norvegicus [13] = test: Antihypertensive activity in DOCA/saline rat dosed at 25 mg/kg, administered perorally expressed as percent rise in heart rate after 2 h; NS is not significant; type: functional, organism-based; design: dose 25 mg/kg; in short: as §1
Rattus norvegicus [14] = test: Antihypertensive activity in DOCA/saline rat dosed at 25 mg/kg, po administered perorally expressed as percent rise in heart rate after 6 h; NS is not significant; type: functional, organism-based; design: dose 25 mg/kg; in short: as §1
Rattus norvegicus [15] = test: Antihypertensive activity in DOCA/saline rat dosed at 25 mg/kg, administered perorally expressed as percent fall in blood pressure after 2 h; type: functional; conditions: route oral; in short: as §1
Rattus norvegicus [16] = test: Antihypertensive activity in DOCA/saline rat dosed at 10mg/kg, administered perorally expressed as percent rise in heart rate after 2 h; type: functional; in short: as §1
Rattus norvegicus [17] = test: Antihypertensive activity in DOCA/saline rat dosed at 10 mg/kg, administered perorally expressed as percent rise in heart rate after 6 h; NS is not significant; type: functional, organism-based; design: dose 10 mg/kg; in short: as §1
Rattus norvegicus [18] = test: Antihypertensive activity in DOCA/saline rat dosed at 10 mg/kg, administered perorally expressed as percent fall in blood pressure after 2 h; type: functional; conditions: route oral; in short: as §1
Rattus norvegicus [19] = test: Antihypertensive activity in DOCA/saline rat dosed at 25 mg/kg, po administered perorally expressed as percent rise in heart rate after 2 h; NS is not significant; type: functional, organism-based; design: dose 25 mg/kg; in short: as §1
Rattus norvegicus [20] = test: Antihypertensive activity in DOCA/saline rat dosed at 10 mg/kg, administered perorally expressed as percent fall in blood pressure after 6 h; NS is not significant; type: functional, organism-based; design: dose 10 mg/kg; in short: as §1
Rattus norvegicus [21] = test: Antihypertensive activity in DOCA/saline rat dosed at 25 mg/kg, administered perorally expressed as percent rise in heart rate after 6 h; NS is not significant; type: functional, organism-based; design: dose 25 mg/kg; in short: as §1
Rattus norvegicus [22] = test: Antihypertensive activity in DOCA/saline rat dosed at 50 mg/kg, administered perorally expressed as percent rise in heart rate after 2 h; NS is not significant,; type: functional, organism-based; design: dose 50 mg/kg; in short: as §1
Rattus norvegicus [23] = test: Antihypertensive activity in DOCA/saline rat dosed at 25 mg/kg, administered perorally expressed as percent fall in blood pressure after 6 h; type: functional; conditions: route oral; in short: as §1
Rattus norvegicus [24] = test: Antihypertensive activity in DOCA/saline rat dosed at 10 mg/kg, administered perorally expressed as percent fall in blood pressure after 2 h; NS is not significant; type: functional, organism-based; design: dose 10 mg/kg; in short: as §1
Rattus norvegicus [25] = test: Antihypertensive activity in DOCA/saline rat dosed at 10mg/kg, administered perorally expressed as percent fall in blood pressure after 6 h; NS is not significant; type: functional, organism-based; in short: as §1
Rattus norvegicus [26] = test: Antihypertensive activity in DOCA/saline rat dosed at 50 mg/kg, po administered perorally expressed as percent rise in heart rate after 2 h; type: functional; in short: as §1
Rattus norvegicus [27] = test: Antihypertensive activity in DOCA/saline rat dosed at 25 mg/kg, administered perorally expressed as percent fall in blood pressure after 2 h; NS is not significant; type: functional, organism-based; design: dose 25 mg/kg; in short: as §1
Rattus norvegicus [28] = organism: Rattus norvegicus; conditions: 2 mg/kg
Rattus norvegicus [29] = organism: Rattus norvegicus; conditions: Heart, 2 mg/kg
Rattus norvegicus [30] = test: Antihypertensive activity in DOCA/saline rat dosed at 50 mg/kg, po expressed as percent rise in heart rate after 6 h; NS is not significant; type: functional, organism-based; design: dose 50 mg/kg; in short: as §1
Rattus norvegicus [31] = test: Antihypertensive activity in DOCA/saline rat dosed at 50 mg/kg, po expressed as percent fall in blood pressure after 6 h; NS is not significant; type: functional, organism-based; design: dose 50 mg/kg; in short: as §1
Rattus norvegicus [32] = test: Antihypertensive activity in DOCA/saline rat dosed at 50 mg/kg, po expressed as percent fall in blood pressure after 2 h; type: functional; in short: as §1
Rattus norvegicus [33] = test: Antihypertensive activity in DOCA/saline rat dosed at 50 mg/kg, po expressed as percent rise in heart rate after 2 h; type: functional; in short: as §1

SMILES | Decrease in blood pressure (Rattus norvegicus [1]) | Rise HR (Rattus norvegicus [2]) | Rise HR (Rattus norvegicus [3]) | Decrease in blood pressure (Rattus norvegicus [4]) | Decrease in blood pressure (Rattus norvegicus [6]) | Decrease in blood pressure (Rattus norvegicus [7]) | also measured
CN(C)S(=O)(=O)N[C@@H]1CCN2CCc3ccccc3[C@@H]2C1.Cl | 45% | inactive | inactive | 31% | – | – | –
CS(=O)(=O)N[C@H]1CCN2CCc3ccccc3[C@@H]2C1 | – | – | – | – | inactive | inactive | Rise HR (Rattus norvegicus [5]): inactive; Rise HR (Rattus norvegicus [8]): inactive
COc1cc2c(cc1OC)[C@@H]1C[C@H](NS(C)(=O)=O)CCN1CC2.Cl | 44% | – | inactive | 35% | – | – | Rise HR (Rattus norvegicus [9]): 16%
CCS(=O)(=O)N[C@@H]1CCN2CCc3ccccc3[C@@H]2C1.Cl | – | inactive | – | 43% | – | – | Rise HR (Rattus norvegicus [5]): inactive; Decrease in blood pressure (Rattus norvegicus [1]; 50 mg/kg): 56% and 37%; Decrease in blood pressure (Rattus norvegicus [10]): inactive; Rise HR (Rattus norvegicus [11]): inactive; Rise HR (Rattus norvegicus [12]): 22%; Rise HR (Rattus norvegicus [13]): inactive; Rise HR (Rattus norvegicus [14]): inactive; Decrease in blood pressure (Rattus norvegicus [15]): 42%
CCN(CC)S(=O)(=O)N[C@@H]1CCN2CCc3ccccc3[C@@H]2C1.Cl | 29% | inactive | inactive | – | inactive | – | –
CS(=O)(=O)N[C@@H]1CCN2CCc3ccccc3[C@@H]2C1.Cl | 53% | – | – | 68% | – | – | Rise HR (Rattus norvegicus [16]): 39%; Rise HR (Rattus norvegicus [17]): inactive; Decrease in blood pressure (Rattus norvegicus [18]): 28%; Rise HR (Rattus norvegicus [19]): inactive; Increase in heart rate (Rattus norvegicus [3]): inactive; Decrease in blood pressure (Rattus norvegicus [20]): inactive; Rise HR (Rattus norvegicus [21]): inactive; Increase in heart rate (Rattus norvegicus [22]): Not significant; Decrease in blood pressure (Rattus norvegicus [23]): 50%; Decrease in blood pressure (Rattus norvegicus [15]): 50%
COc1cc2c(cc1OC)[C@@H]1C[C@H](NS(N)(=O)=O)CCN1CC2.Cl | 22% | inactive | inactive | – | inactive | – | –
CN([C@@H]1CCN2CCc3ccccc3[C@@H]2C1)S(C)(=O)=O | – | inactive | inactive | – | inactive | inactive | –
Cl.NS(=O)(=O)N[C@@H]1CCN2CCc3ccccc3[C@@H]2C1 | 48% | – | inactive | 50% | – | – | Decrease in blood pressure (Rattus norvegicus [24]): inactive; Rise HR (Rattus norvegicus [9]): 24%; Rise HR (Rattus norvegicus [16]): 24%; Rise HR (Rattus norvegicus [17]): inactive; Decrease in blood pressure (Rattus norvegicus [25]): inactive
CCCS(=O)(=O)N(C)[C@@H]1CCN2CCc3ccccc3[C@@H]2C1.Cl | 38% | – | – | – | inactive | – | Decrease in blood pressure (Rattus norvegicus [10]): inactive; Rise HR (Rattus norvegicus [26]): 15%; Rise HR (Rattus norvegicus [12]): 21%; Rise HR (Rattus norvegicus [13]): inactive; Rise HR (Rattus norvegicus [21]): inactive; Decrease in blood pressure (Rattus norvegicus [27]): inactive
CCS(=O)(=O)N[C@H]1CCN2CCc3ccccc3[C@@H]2C1 | – | inactive | inactive | – | inactive | inactive | –
O=S(=O)(Nc1ccccc1)N[C@@H]1CCN2CCc3ccccc3[C@@H]2C1 | – | inactive | inactive | – | inactive | inactive | –
CCCS(=O)(=O)N[C@@H]1CCN2CCc3ccccc3[C@@H]2C1.Cl | 28% | – | inactive | 46% | – | – | Rise HR (Rattus norvegicus [9]): 14%
NNc1nncc2ccccc12 | – | – | – | – | – | – | Decrease in blood pressure (Rattus norvegicus [28]): inactive; Rise HR (Rattus norvegicus [29]): inactive
CCS(=O)(=O)N(C)[C@@H]1CCN2CCc3ccccc3[C@@H]2C1.Cl | – | – | – | – | – | – | Decrease in blood pressure (Rattus norvegicus [10]): inactive; Rise HR (Rattus norvegicus [13]): inactive; Rise HR (Rattus norvegicus [21]): inactive; Decrease in blood pressure (Rattus norvegicus [15]): 36%
Cl.O=S(=O)(N[C@@H]1CCN2CCc3ccccc3[C@@H]2C1)N1CCCC1 | – | – | inactive | – | inactive | inactive | Rise HR (Rattus norvegicus [9]): 22%
O=S(=O)(N[C@@H]1CCN2CCc3ccccc3[C@@H]2C1)c1ccccc1 | – | inactive | inactive | – | inactive | inactive | –
Cc1ccc(N(CC2=NCCN2)c2cccc(O)c2)cc1 [PHENTOLAMINE] | – | – | – | – | – | – | Rise HR (Rattus norvegicus [30]): inactive; Decrease in blood pressure (Rattus norvegicus [31]): inactive; Decrease in blood pressure (Rattus norvegicus [32]): 36%; Rise HR (Rattus norvegicus [33]): 23%
CS(=O)(=O)N[C@@H]1CCN2CCc3ccc(Cl)cc3[C@@H]2C1 | – | inactive | inactive | – | inactive | inactive | –
Cl.O=S(=O)(N[C@H]1CCN2CCc3ccccc3[C@@H]2C1)c1ccccc1 | – | inactive | inactive | 18% | – | inactive | –
CNS(=O)(=O)N[C@@H]1CCN2CCc3ccccc3[C@@H]2C1.Cl | 35% | – | inactive | 18% | – | – | Rise HR (Rattus norvegicus [9]): 23%
